Assay results from different studies.
Each line is one published result; the experiments were not run side by side.

CC1=C(C(=O)OCc2ccccc2)C(=O)/C(=C\c2cc(C)n(-c3ccccc3C(F)(F)F)c2C)N1  chromatographic logD (HPLC; pH 7.4): 4
c1ccc(C2CCN(c3nc(-c4cnn5cccnc45)nc4ccccc34)C2)nc1 (centres unmarked)  microsomal CLint (metabolic stability; human, liver microsomes): 47 µL/min/mg
COc1cc(C(=O)NC2CCN(C)CC2)c(F)cc1Nc1ncc(C(F)(F)F)c(Oc2cccc3c2C(=O)N(C)C3)n1  CL/F (human, plasma; oral, 100 mg, multiple doses, once daily, patients): 174 mL/min
Fc1ccc(Nc2c(-c3cc(Cl)ccn3)nc3ccccn23)cc1  hepatocyte CLint (metabolic stability; rat, hepatocytes): > 300 µL/min/10⁶ cells
OC[C@H]1O[C@@H](c2ccc(Cl)c(Cc3ccc(O[C@H]4CCOC4)cc3)c2)[C@H](O)[C@@H](O)[C@@H]1O  renal clearance (human, urine; oral, 2.5 mg, single dose): 29.1 mL/min
CCCN(c1ccc(F)cc1)c1c(-c2ccccn2)nc2ccccn12  hepatocyte CLint (metabolic stability; rat, hepatocytes): 110 µL/min/10⁶ cells
c1ccc(-c2nc(N3CCc4ncccc4C3)c3ccccc3n2)nc1  microsomal CLint (metabolic stability; human, liver microsomes): 71 µL/min/mg
Fc1ccc(Nc2c(-c3ccccn3)nc3ccccn23)nc1  hepatocyte CLint (metabolic stability; rat, hepatocytes): 18 µL/min/10⁶ cells
Fc1cccc(Nc2nc(-c3ccccn3)nc3ccccc23)c1  microsomal CLint (metabolic stability; human, liver microsomes): 81 µL/min/mg
CCNCCCNC/C=C\CNCCCNCC  clearance (human, plasma; intravenous, 150 mg, patients, infusion): 5910 mL/min
COc1ccccc1-c1nc(N2CCC(c3ccccn3)C2)c2ccccc2n1 (centres unmarked)  microsomal CLint (metabolic stability; human, liver microsomes): 69 µL/min/mg
Fc1ccc(Nc2c(-c3cccc(F)n3)nc3ccccn23)cc1  hepatocyte CLint (metabolic stability; rat, hepatocytes): > 300 µL/min/10⁶ cells
CC(C)CN(C[C@@H](O)[C@H](Cc1ccccc1)NC(=O)O[C@H]1CO[C@H]2OCC[C@H]21)S(=O)(=O)c1ccc(N)cc1  logD (shake flask; PBS; pH 3): 2.98
COc1cccc(-c2nc3ccccn3c2Nc2ccc(F)cc2)n1  hepatocyte CLint (metabolic stability; rat, hepatocytes): > 300 µL/min/10⁶ cells
c1cnc2ccc(Nc3nc(NC4CC4)c4nc[nH]c4n3)cc2c1  CL/F (human, plasma; oral, 200 mg/m², patients): 1350 mL/min
CN(c1ccc(F)cc1)c1c(-c2ccc(F)cn2)nc2ccccn12  hepatocyte CLint (metabolic stability; rat, hepatocytes): > 300 µL/min/10⁶ cells
O=C1C2N=CN3C(NCc4c(F)ccc5c4CCO5)=NC=C(c4cnc(C(F)(F)F)cc4CN1CC(F)F)C23 (centres unmarked)  scaled CLint (metabolic stability; rat, liver microsomes; 100 µM, 30 min): 20 mL/min/kg
c1ccc(-c2nc(NCc3ccco3)c3ccccc3n2)nc1  microsomal CLint (metabolic stability; human, liver microsomes): 71 µL/min/mg
CCOC(=O)C1=C(C)N/C(=C/c2cc(C)n(-c3ccc(N4CCOCC4)cc3)c2C)C1=O  chromatographic logD (HPLC; pH 7.4): 2.8
c1ccc(C2CCN(c3nc(-c4ccn[nH]4)nc4ccccc34)C2)nc1 (centres unmarked)  microsomal CLint (metabolic stability; human, liver microsomes): 46 µL/min/mg
Cc1ccc(C(=O)N(CCCN)[C@@H](c2oc3cc(Cl)ccc3c(=O)c2Cc2ccccc2)C(C)C)cc1  clearance (human, plasma; intravenous, 2 mg/m², single dose, patients, infusion): 26.6 mL/min
COc1cccnc1-c1nc2ccccn2c1N(C)c1ccc(F)cc1  hepatocyte CLint (metabolic stability; rat, hepatocytes): > 300 µL/min/10⁶ cells
c1ccc(-c2nc(N3CCC(c4ccccn4)C3)c3ccccc3n2)cc1 (centres unmarked)  microsomal CLint (metabolic stability; human, liver microsomes): 182 µL/min/mg
